Experimental data taken from ChEMBL document CHEMBL1142319, “New antitumor imidazo[2,1-b]thiazole guanylhydrazones and analogues” (2008).
Calls of active or inactive are those of the source. The rule behind the calls is not given here.

What was measured:
HL-60 [1] = experiment: Induction of apoptosis in human HL60 cells assessed as caspase activity after 4 hrs; format: functional, cell-based
Method in brief: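 HL-60 cells treated 4 h across a range of concentrations. DEVD-cleaving caspase (DEVDase) activity measured fluorimetrically in cell extracts. One typical experiment shown, repeated at least twice.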

Cancer cell lines [2] = experiment: Inhibition of human CNS cancer cells; format: functional; settings: for TGI: read-out: pTGI (converted)
Method in brief: (§1)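 NCI 60-cell-line panel, with results grouped by tissue subpanel. Compounds dissolved in DMSO and tested at five 10-fold dilutions, top concentration 10^-4 M. Values given as -log molar concentration for 50% growth inhibition (pGI50), total growth inhibition (pTGI) and 50% cell kill (pLC50), with subpanel means calculated.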

Cancer cell lines [3] = experiment: Inhibition of human breast cancer cells; format: functional; settings: for TGI: read-out: pTGI (converted); method in brief: as §1
Leukemia cell = experiment: Inhibition of human leukemia cells; format: functional; method in brief: as §1
HL-60 [4] = experiment: Disruption of mitochondrial membrane potential in human HL60 cells at 5 uM after 1 hr; format: functional, cell-based
Method in brief: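 HL-60 cells exposed to 5 µM for 1 h, then loaded with 40 nM DiOC6 for 40 min at 1 × 10⁶ cells/mL, 37 °C, in the dark. Mitochondrial membrane potential read by flow cytometry. Mean ± SEM of triplicate determinations.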

HL-60 [5] = experiment: Effect on energy metabolism assessed as increase in AMP/ATP ratio in human HL60 cells at 5 uM after 3 hrs; format: functional, cell-based
Method in brief: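 HL-60 cells treated 3 h with 5 µM. Adenine nucleotide levels measured and the AMP/ATP ratio calculated from them. Mean ± SEM of triplicate determinations.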

HL-60 [6] = experiment: Cell cycle arrest in human HL60 cells assessed as accumulation at S phase at 2 uM; format: functional
Method in brief: (§2)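 HL-60 cells kept in RPMI 1640 with 10% FBS and 2 mM glutamine at 37 °C, 5% CO2. Treated 24 h at 2 µM from DMSO stock diluted in medium. Cells fixed in cold 70% ethanol and stained with propidium iodide 50 µg/mL plus RNAase 10 µg/mL for 30 min. DNA profiles read by flow cytometry on ≥10 000 cells, and phase percentages calculated.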

Cancer cell lines [7] = experiment: Inhibition of human prostate cancer cells; format: functional; settings: for TGI: read-out: pTGI (converted); method in brief: as §1
Cancer cell lines [8] = experiment: Inhibition of human colon cancer cells; format: functional; settings: for TGI: read-out: pTGI (converted); method in brief: as §1
HL-60 [9] = experiment: Induction of apoptosis in human HL60 cells assessed as chromatin condensation at 5 uM after 3 hrs; format: functional, cell-based
Method in brief: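 HL-60 cells on glass coverslips treated 3 h with 5 µM. Cells fixed in 4% paraformaldehyde in PBS and stained with Hoechst 0.1 µg/mL. Nuclear morphology (chromatin condensation, apoptotic bodies) scored by fluorescence microscopy. Experiment repeated at least twice.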

HL-60 [10] = experiment: Induction of cell death in human HL60 cells assessed as LDH release at 5 uM after 24 hrs; format: functional, cell-based
Method in brief: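 HL-60 cells exposed 24 h to 5 µM. Medium aliquots collected and LDH activity determined spectrophotometrically from NADH at 340 nm. One typical experiment shown, repeated at least twice.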

HL-60 [11] = experiment: Cell cycle arrest in human HL60 cells assessed as accumulation at G0/G1 phase at 2 uM; format: functional; method in brief: as §2
Melanoma cell = experiment: Inhibition of human melanoma cells; format: functional; settings: for TGI: read-out: pTGI (converted); method in brief: as §1
HL-60 [12] = experiment: Increase in peroxide formation in human HL60 cells at 5 uM after 3 hrs; format: functional, cell-based
Method in brief: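 Intracellular peroxides measured in HL-60 cells after 3 h at 5 µM. Cells incubated with 5 µM DCF-DA for 30 min at 37 °C, then read by flow cytometry. Mean ± SEM of triplicates.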

Cancer cell lines [13] = experiment: Inhibition of human renal cancer cells; format: functional; settings: for TGI: read-out: pTGI (converted); method in brief: as §1
HL-60 [14] = experiment: Induction of cell death in human HL60 cells at 2 uM by propidium iodide staining method; format: functional
Method in brief: (§3)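 HL-60 cells in RPMI 1640 with 10% FBS and 2 mM glutamine at 37 °C, 5% CO2, exposed for 24 h to compound diluted in medium from DMSO. Cells were counterstained with propidium iodide (5 µg/mL) for plasma membrane integrity and analysed by flow cytometry. The readout is the percentage of PI-positive cells.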

Cancer cell lines [15] = experiment: Inhibition of human ovarian cancer cells; format: functional; settings: for TGI: read-out: pTGI (converted); method in brief: as §1
HL-60 [16] = experiment: Cell cycle arrest in human HL60 cells assessed as accumulation at G2/M phase at 2 uM; format: functional; method in brief: as §2
HL-60 [17] = experiment: Effect on cell growth in human HL60 cells assessed as cell number per mL at 2 uM; format: functional; set-up: scale not given here
Method in brief: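 HL-60 cells in RPMI 1640 with 10% FBS and 2 mM glutamine, 37 °C, 5% CO2, doubling time about 24 h. Exposed 24 h to 2 µM compound diluted from DMSO into medium. Cells per mL counted with a Coulter counter.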

Cancer cell lines [18] = experiment: Inhibition of human non-small cell lung cancer cells; format: functional; settings: for TGI: read-out: pTGI (converted); method in brief: as §1
[19] = target: T1, S-adenosylmethionine decarboxylase proenzyme (Homo sapiens) (UniProt P17707); experiment: Inhibition of human S-adenosyl methionine decarboxylase in HL60 cells at 1 to 100 uM; format: cell-based; settings: HL-60
T1 sequence (whole entry): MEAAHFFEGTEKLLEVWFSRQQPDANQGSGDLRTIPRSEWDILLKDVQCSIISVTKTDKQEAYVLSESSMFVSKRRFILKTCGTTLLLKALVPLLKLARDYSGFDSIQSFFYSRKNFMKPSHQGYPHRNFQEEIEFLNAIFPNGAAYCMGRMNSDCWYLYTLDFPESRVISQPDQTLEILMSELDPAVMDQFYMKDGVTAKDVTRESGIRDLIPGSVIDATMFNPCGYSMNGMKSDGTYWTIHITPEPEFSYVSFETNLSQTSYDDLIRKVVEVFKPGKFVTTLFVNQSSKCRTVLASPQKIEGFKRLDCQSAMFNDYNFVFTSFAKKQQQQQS

HL-60 [20] = experiment: Effect on cell growth in human HL60 cells assessed as cell number per mL at 10 uM; format: functional
Method in brief: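 HL-60 cells grown in RPMI 1640 with 10% FBS and 2 mM glutamine at 37 °C, 5% CO2 (doubling time about 24 h). Compound was taken from a DMSO stock, diluted in medium and applied for 24 h. Growth was assessed by Coulter cell counting, reported as cells/mL.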

HL-60 [21] = experiment: Cell cycle arrest in human HL60 cells assessed as accumulation at G2/M phase at 10 uM; format: functional
Method in brief: (§4)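 HL-60 cells growing exponentially in RPMI 1640 with 10% FBS and 2 mM glutamine at 37 °C under 5% CO2. Compound was dissolved in DMSO, diluted in medium and applied for 24 h. Cells were fixed in cold 70% ethanol and stained with 50 µg/mL propidium iodide plus 10 µg/mL RNase for 30 min. DNA content was read by flow cytometry (≥10,000 cells) and the percentage of cells in each phase calculated.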

HL-60 [22] = experiment: Induction of cell death in human HL60 cells at 10 uM by propidium iodide staining method; format: functional; method in brief: as §3
HL-60 [23] = experiment: Cell cycle arrest in human HL60 cells assessed as accumulation at S phase at 10 uM; format: functional; method in brief: as §4
HL-60 [24] = experiment: Cell cycle arrest in human HL60 cells assessed as accumulation at G0/G1 phase at 10 uM; format: functional; method in brief: as §4

Compound	GI50 (Cancer cell lines [2]) [µM]	TGI (Cancer cell lines [2]) [µM]	GI50 (Cancer cell lines [3]) [µM]	TGI (Cancer cell lines [3]) [µM]	GI50 (Leukemia cell) [µM]	GI50 (Cancer cell lines [7]) [µM]	TGI (Cancer cell lines [7]) [µM]	GI50 (Cancer cell lines [8]) [µM]	TGI (Cancer cell lines [8]) [µM]	GI50 (Melanoma cell) [µM]	TGI (Melanoma cell) [µM]	GI50 (Cancer cell lines [13]) [µM]	TGI (Cancer cell lines [13]) [µM]	GI50 (Cancer cell lines [15]) [µM]	TGI (Cancer cell lines [15]) [µM]	GI50 (Cancer cell lines [18]) [µM]	TGI (Cancer cell lines [18]) [µM]	other results
COc1cc([N+](=O)[O-])c(OC)cc1-c1nc2sc(Cl)cn2c1/C=N\NC1=NCCN1	0.646	2.09	1.82	42.7	2.63	0.759	1.15	0.501	2.95	1.26	3.89	1.35	3.39	0.741	1.86	0.933	4.79	Activity (HL-60 [1]): Dose-dependent effect; Activity (HL-60 [4]): Active; Activity (HL-60 [5]): Active; Activity (HL-60 [6]): 51.9%; Activity (HL-60 [9]): Active; Activity (HL-60 [10]): Active; Activity (HL-60 [11]): 33.1%; Activity (HL-60 [12]): Active; Activity (HL-60 [14]): 22%; Activity (HL-60 [16]): 15.1%; Activity (HL-60 [17]): 485; Activity [19]: Active
CC(/C=N/NC(=N)N)=N\NC(=N)N [MITOGUAZONE]	20	251	15.8	316	7.94	100	1580	12.6	501	39.8	316	20	501	15.8	316	25.1	316	TGI (Leukemia cell; read-out: pTGI (converted)): 631 µM; Activity (HL-60 [20]): 702; Activity (HL-60 [21]): 15.5%; Activity (HL-60 [22]): 5.2%; Activity (HL-60 [23]): 40.9%; Activity (HL-60 [24]): 43.6%
